An excerpt weighted towards active compounds, which were near 27% of everything screened.
Cav3 T inh: inhibitors of human Cav3.2 T-type calcium channel. AID 449739. Cav3.2-expressing cells, Fluo-4 calcium fluorescence FDSS; hits give low values. 100,000 tested, 4% active. B-score at 10 µM. O95180;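 active means single-dose well whose peak fluorescence ratio is a statistical outlier from its plate by either plate-standardised score or position-corrected B-score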
CYP2C9 inhib: human CYP2C9 inhibition; CYP2C9 Supersomes, luciferin-H conversion, luminescence; inhibition, % at 5 µM; P11712; 96,000 tested, 20% active;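 active means blocking of liver enzyme CYP2C9 beyond about 50% at 5 µM, limit read from the data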
CYP2C9 activ: increases human cytochrome P450 2C9 activity; P11712; recombinant CYP2C9, luciferin-H conversion, luminescence; hits give high values; factor 1 = untreated enzyme, 0 = blocked; activation factor at 5 µM; 96,000 tested, 1.4% active;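 active means activation factor of 2 or more for CYP2C9 at a 5 µM dose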;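 further: 0 = sulfaphenazole-blocked wells and 1 = vehicle-only wells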
CYP2C19 activ: cytochrome P450 2C19 (human) activation | P33261 | recombinant CYP2C19, luciferin-H EGE luminescence; hits give high values; 0 = fully inhibited enzyme, 1 = untreated enzyme | activation factor at 5 µM | 96,000 tested, under 10 active | AID 1025;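 active means activation factor of at least 2 at 5 µM in the primary screen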;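 further: 0 = wells with 2.5 mM tranylcypromine and 1 = vehicle-only wells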
Target sequence (P33261 whole entry, looked up): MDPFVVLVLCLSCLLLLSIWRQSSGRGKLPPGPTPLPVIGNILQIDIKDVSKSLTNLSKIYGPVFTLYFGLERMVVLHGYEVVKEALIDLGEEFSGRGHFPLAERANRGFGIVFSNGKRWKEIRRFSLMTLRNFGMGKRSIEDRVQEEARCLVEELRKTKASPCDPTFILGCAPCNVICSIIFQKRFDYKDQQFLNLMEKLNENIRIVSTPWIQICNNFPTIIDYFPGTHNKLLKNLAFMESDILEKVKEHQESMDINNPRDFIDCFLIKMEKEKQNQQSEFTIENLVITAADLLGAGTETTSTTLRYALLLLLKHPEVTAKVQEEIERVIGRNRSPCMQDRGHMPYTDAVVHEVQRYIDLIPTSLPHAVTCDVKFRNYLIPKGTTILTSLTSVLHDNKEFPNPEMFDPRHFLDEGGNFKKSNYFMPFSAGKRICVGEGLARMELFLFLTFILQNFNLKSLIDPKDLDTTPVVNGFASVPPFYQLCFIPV
CYP2C19 inhib: human CYP2C19 inhibition | P33261 | CYP2C19 Supersomes, luciferin-H EGE luminescence, 30 min | inhibition, % at 5 µM | 96,000 tested, 21% active | AID 778;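 active means CYP2C19 inhibition above a set limit at 5 µM in the primary screen, cut at about 50% in these data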;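 further: plate controls were negative control wells for no effect and 2.5 mM tranylcypromine positive control for full effect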
HIV Rev-RRE inh: disrupts HIV-1 Rev binding to RRE RNA | P05866 | inhibition, % at 8 µM | 97,000 tested, 0.79% active | Rev peptide-RRE RNA binding, FRET;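 active means inhibition above the screen-wide mean plus 3 SD, cut at about 35% in these data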;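 further: 0% = median DMSO wells and 100% = median Neomycin B control wells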
Target sequence (P05866 whole entry, looked up): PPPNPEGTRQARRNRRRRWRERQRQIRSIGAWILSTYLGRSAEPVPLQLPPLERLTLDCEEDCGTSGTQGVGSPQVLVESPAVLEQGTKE
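Test system: labelled RRE RNA duplex and labelled Rev peptide. Times: 5 min compound–RNA preincubation, then 15 min with peptide, 25 °C. Doses: single-dose 8 µM. Measured by: FRET, excitation 480 nm, emission 540 nm donor and 671 nm acceptor. Measure: % inhibition of FRET ratio versus controls.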
* hit, by the source's call; · = no result given.

SMILES	Cav3 T inh	CYP2C9 inhib	CYP2C9 activ	CYP2C19 activ	CYP2C19 inhib	HIV Rev-RRE inh
CCCCC1=CC2=CC(=O)C(C)(OC(=O)CC)C(=O)C2=CN1CCc1ccc(Br)cc1 (configuration not stated)	0.103	·	·	·	·	·
N#Cc1c(-c2ccco2)nc(SCc2ccc(F)cc2)[nH]c1=O	-4.54*	63.1*	0.4	0.7	26.0	0.3
COc1ccccc1C1CC(=O)NC(SCC(=O)Nc2ccccc2)=C1C#N (configuration not stated)	·	40.5	0.6	0.2	76.0*	7.3
O=C(Cn1nnc(-c2ccncc2)n1)N1CCc2ccccc21	0.615	69.9*	0.3	0.8	24.3	-3.8
COc1cccc(Nc2c(F)c(F)c(F)c(F)c2C(=O)O)c1	0.0447	61.1*	0.4	0.9	8.8	1.2
CCC(C)(C(=O)NC1CCCCC1)N(C(=O)C1CCC(=O)N1)c1ccc(C)cc1 (configuration not stated)	0.0522	-20.5	1.2	1.1	-14.7	·
COc1cc2c(cc1NC(=O)C(c1ccccc1)c1ccccc1)CCCC2	-6*	95.9*	0	0.2	83.1*	21.0
Cc1nc(-c2cccc(S(=O)(=O)N3CC(C)OC(C)C3)c2)cs1 (configuration not stated)	0.242	20.5	0.8	0.2	77.1*	0.6
COc1cccc(S(=O)(=O)Nc2ccc(C(=O)N3CCN(C(=O)c4ccco4)CC3)cc2)c1	1.06	·	·	·	·	-2.5
c1coc(-c2nnc3sc(C4CCCCC4)nn23)c1	-0.314	4.2	1	1	4.8	·
O=C(NCC(=O)N(c1ccccc1)C(C(=O)NC1CCCCC1)c1ccncc1)c1ccco1 (configuration not stated)	0.832	21.6	0.8	0.8	22.7	6.1
CS(=O)(=O)N(CC(=O)NCc1ccco1)c1ccc(Cl)c(C(F)(F)F)c1	-2	-27.5	1.3	0.8	23.8	6.5
O=C1C=CCC(/C=C/c2ccccc2)O1 (configuration not stated)	1	·	·	·	·	·
Cc1ccc(CNC(=O)CSc2nnnn2C)cc1	0.343	24.2	0.8	0.8	16.2	1.7
Nc1ccn([C@@H]2CS[C@H](CO)O2)c(=O)n1	-0.149	·	·	·	·	·
COc1ccc(/C=C(/NC(C)=O)C(=O)O)cc1	·	6.7	0.9	0.9	7.7	-0.6
Cc1cccc(-n2nnc(C(=O)NCc3ccccn3)c2N)c1	0.252	-23.7	1.2	1	0.8	6.9
Cc1ccc(S(=O)(=O)N2CCCC(C(=O)NCc3ccccn3)C2)cc1 (configuration not stated)	·	-87.4	1.9	0.8	22.1	0.8
COc1cccc(NC(=O)N(Cc2cc3cc(C)cc(C)c3[nH]c2=O)CC2COCCO2)c1 (configuration not stated)	-2	56.7*	0.4	0.7	28.8	-0.4
Cc1snc(S(=O)(=O)/C(C#N)=N/Nc2cccc(C(F)(F)F)c2)c1C#N	-6.24*	99.3*	0	0.9	12.1	10.2
CCCCSC1(SCCCC)N=C(N)C2(C#N)C(c3ccccc3)NC(C)=C(C)C12C#N (configuration not stated)	0.0247	14.8	0.9	0.4	57.1*	2.1
CC(C)C(c1nnnn1Cc1ccco1)N1CCN(c2cccc(Cl)c2)CC1 (configuration not stated)	-3.76*	69.7*	0.3	0.2	81.4*	11.9
Cc1ccc(C)c(S(=O)(=O)N/N=C2/CCCc3ccccc32)c1	-4	-15.8	1.2	1.2	-16.9	0.3
N#Cc1nc(-c2ccccc2F)oc1N1CCCC1	0.759	-127.3	2.3*	0.5	50.0*	7.3
CCOc1ccc(C2CC(c3cccc(OC)c3OC)n3nnnc3N2)cc1Cl (configuration not stated)	-4.13*	89.2*	0.1	0	97.7*	·
SMILES	Cav3 T inh	CYP2C9 inhib	CYP2C9 activ	CYP2C19 activ	CYP2C19 inhib	HIV Rev-RRE inh
C/C(N)=C(/C#N)C(=O)CSc1nnc(COc2ccccc2Cl)o1	2.37	18.3	0.8	0.5	47.7	-1.4
Cc1cc(N2CCOCC2)c(F)cc1C(=O)c1ccccc1	-0.844	13.1	0.9	0.4	59.0*	2.9
Cc1cc(C)cc(OC(=O)CS(=O)c2ccc(C(F)(F)F)cc2[N+](=O)[O-])c1 (configuration not stated)	1.05	-102.2	2*	1	-2.6	7.7
O=C(C1CCC(C(=O)N2CCCCC2)CC1)N1CCCCC1 (configuration not stated)	0.0229	-16.6	1.2	0.9	9.1	0.3
O=C(CCn1c(=O)sc2ccccc21)NCc1ccco1	0.2	·	·	·	·	6.3
COc1ccc(S(=O)(=O)N2CCOC2CNC(=O)C(=O)NCCCn2ccnc2)cc1OC (configuration not stated)	2.24	·	·	·	·	·
Cn1nc(-c2ccc(Cl)cc2)c2cc(C(=O)N3CCOCC3)sc21	1.78	17.3	0.8	0.7	34.3	7.1
COc1cc(OC)c(C2C(C#N)=C(N)OC3=C2C(=O)CC(C)C3)cc1OC (configuration not stated)	0.149	13.9	0.9	0.6	44.6	10.2
COc1ccc(CCNC(=O)C2CC(=O)N(C3CCCCCCC3)C2)cc1OC (configuration not stated)	0.547	-1.5	1	1	3.2	6.6
CC1CCCC(C)N1C(=O)CSc1nnc(-c2cccs2)o1 (configuration not stated)	0.272	47.7	0.5	0.2	84.2*	0.8
Cc1[nH]n(C(C)(C)C)c(=O)c1Sc1ccccc1	0.0294	22.4	0.8	0.8	17.7	4.9
CCCCC(=O)NC1(C(F)(F)F)C(=O)N(CC(C)C)C2=C1C(=O)CC(C)(C)C2 (configuration not stated)	-0.482	23.8	0.8	0.9	8.9	-4.3
Cn1cc(C(=O)c2ccc(Cl)cc2Cl)cc1C(=O)N/N=C(\N)COc1cccc(C(F)(F)F)c1	-8.36*	61.9*	0.4	0.4	64.0*	7.3
CCN(CC)S(=O)(=O)c1ccc(Cl)c(C(=O)NC2CCCC2)c1	0.417	11.9	0.9	0.8	20.6	0.4
Cc1nn(C)c(C)c1S(=O)(=O)N(CC(=O)N1CCc2ccccc2C1)c1ccc(C(C)C)cc1	-4.8*	80.8*	0.2	0	96.5*	0.1
c1ccc(-c2nc(Sc3ncnc4c3cnn4-c3ccccc3)n[nH]2)cc1	·	31.7	0.7	0.9	10.2	7.0
CC(C)CC(=O)NC(NC(=S)Nc1sc2c(c1C#N)CCCC2)C(Cl)(Cl)Cl (configuration not stated)	-5.3*	100.0*	0	0.5	52.8*	0.1
CCOC(=O)CC(=O)Nc1cc(Cl)ccc1O	0.347	44.1	0.6	0.5	45.2	·
COc1ccc(OC)c(S(=O)(=O)N2CCC(C(=O)NCc3ccccc3)CC2)c1	1.22	-267.6	3.7*	0.7	25.1	-0.4
Cn1c(=O)c2nc(NCc3ccccc3)cnc2n(C)c1=O	·	73.0*	0.3	0.3	73.8*	24.3
NC(=O)c1sc2nc(N3CCCCC3)c3c(c2c1N)CCCC3	-0.103	68.0*	0.3	0.6	42.6	·
CC1=C(C(=O)OCC2CCCO2)C(c2ccncc2)C2=C(CC(C)(C)CC2=O)N1 (configuration not stated)	0.442	22.4	0.8	0.4	57.4*	-2.1
CCOC(=O)Cn1nc(CC)c2ccccc2c1=O	0.0577	-15.0	1.1	1	-2.1	9.3
CC(C)N(C)C1CCN(C(=O)Nc2ccc(Cl)c(Cl)c2)CC1	0.993	-17.9	1.2	1.2	-19.3	·
CCOc1cc(CNC(C)(C)CO)cc(Br)c1OCc1ccc(Cl)cc1Cl	-0.624	-1.7	1	1	0.8	14.1

Screening results: PubChem BioAssay, several laboratories
